{"source": "ChEMBL document CHEMBL3616459", "about": "“Antimicrobial peptides with potential for biofilm eradication: synthesis and structure activity relationship studies of battacin peptides” (J Med Chem, 2015)", "key": {"[1]": {"tested_on": "Staphylococcus aureus", "test": "Antimicrobial activity against Staphylococcus aureus preformed biofilms at 10 to 25 uM after 48 hrs", "assay_type": "functional, organism-based"}, "[2]": {"tested_on": "Staphylococcus aureus", "test": "Bactericidal activity against Staphylococcus aureus at 4 to 20 times MIC after 24 hrs by time-kill assay", "assay_type": "functional, organism-based", "summary_of_the_method": "(§1)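 Time-kill assay. Overnight culture diluted in LB to mid-log phase, 10^5–10^8 CFU/mL; 100 μL added to 10 mL peptide in LB at 1×, 2×, 4× and 20× MIC. Incubated with shaking at 100 rpm, at 28 °C (Ea1501, Psa) or 37 °C (E. coli, P. aeruginosa, S. aureus). Samples at 0, 0.5, 1, 3, 6, 9 and 24 h serially diluted in 0.9% saline and plated; colonies counted after 24 h. Run in duplicate. Bactericidal means ≥2-log10 CFU/mL drop versus the no-antibiotic control.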"}, "[3]": {"tested_on": "Escherichia coli", "test": "Bactericidal activity against Escherichia coli assessed as reduction in bacterial count at 20 times MIC up to 3 hrs by time-kill assay relative to control", "assay_type": "functional", "summary_of_the_method": "as §1"}, "[4]": {"tested_on": "Pseudomonas syringae pv. actinidiae", "test": "Antimicrobial activity against Pseudomonas syringae pv. actinidiae 16027 preformed biofilms after 48 hrs by crystal violet staining-based microscopy", "assay_type": "functional", "summary_of_the_method": "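Psa16027 biofilms formed 48 h without peptide, then washed. 100 μL of peptide (1, 5 or 50 μM) in LB, or LB alone, added and incubated a further 24 h at 28 °C. Crystal violet staining followed, with A560 estimation of biofilm mass and microscopy.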"}, "[5]": {"tested_on": "Pseudomonas aeruginosa", "test": "Bactericidal activity against Pseudomonas aeruginosa assessed as reduction in bacterial count at 2 to 4 times MIC after 24 hrs by time-kill assay relative to control", "assay_type": "functional", "summary_of_the_method": "as §1"}, "[6]": {"test": "Antimicrobial activity against Pseudomonas syringae pv. actinidiae 16027 after 24 hrs by spectrophotometry", "assay_type": "functional", "details": "Pseudomonas syringae, 16027, 24 h", "summary_of_the_method": "(§2)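 Broth microdilution in Luria broth. Overnight culture from a single colony, grown at 28 °C (Ea1501, Psa) or 37 °C (E. coli, S. aureus), adjusted to OD600 0.6. Peptide dissolved in LB with 0.5% acetic acid as a dilution series; 50 μL peptide plus 50 μL culture per well, triplicates.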"}, "[7]": {"tested_on": "Pseudomonas aeruginosa", "test": "Antimicrobial activity against Pseudomonas aeruginosa assessed as inner membrane permeability at 0.5 to 100 uM measured after 60 min by propidium iodide uptake assay"}, "[8]": {"tested_on": "Erwinia amylovora", "test": "Bactericidal activity against Erwinia amylovora 1501 at 2 to 20 times MIC after 9 hrs by time-kill assay", "assay_type": "functional, organism-based", "summary_of_the_method": "as §1"}, "[9]": {"tested_on": "Erwinia amylovora", "test": "Antimicrobial activity against Erwinia amylovora 1501 after 24 hrs by spectrophotometry", "assay_type": "functional", "details": "Erwinia amylovora, 1501, 24 h", "summary_of_the_method": "as §2"}, "[10]": {"tested_on": "Erwinia amylovora", "test": "Antimicrobial activity against streptomycin-resistant Erwinia amylovora after 24 hrs by spectrophotometry", "assay_type": "functional", "summary_of_the_method": "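Broth microdilution in Luria broth; overnight culture grown at 28 °C, adjusted to OD600 0.6, mixed 1:1 with a dilution series of peptide prepared in LB containing 0.5% acetic acid. Three replicates per concentration.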"}, "[11]": {"tested_on": "Pseudomonas syringae", "test": "Bactericidal activity against Pseudomonas syringae pv. actinidiae 16027 at 1 to 2 times MIC after 9 hrs by time-kill assay", "assay_type": "functional, organism-based", "summary_of_the_method": "as §1"}, "[12]": {"tested_on": "Erwinia amylovora", "test": "Bactericidal activity against Erwinia amylovora 1501 at MIC […] by time-kill assay", "assay_type": "functional, organism-based"}, "[13]": {"tested_on": "Pseudomonas syringae", "test": "Bactericidal activity against Pseudomonas syringae pv. actinidiae 16027 at 20 times MIC up to 1 hr by time-kill assay", "assay_type": "functional, organism-based", "summary_of_the_method": "as §1"}, "[14]": {"tested_on": "Staphylococcus aureus", "test": "Bactericidal activity against Staphylococcus aureus by time-kill assay", "assay_type": "functional, organism-based", "summary_of_the_method": "as §1"}}, "note": "Active and inactive are the calls of the source. The rule behind the calls is not given here. Non-standard residues stand in square brackets, D forms with d. Residues, ends and D or L forms follow the SMILES beside them. ξ: configuration not given here. *: point of attachment. Hexanoyl(4ξ-Me) = CCC(C)CCC(=O)*; dDab = NCC[C@@H](N)C(=O)O; Dab = NCC[C@H](N)C(=O)O"}
{"smiles": "CCC(C)CCC(=O)N[C@H](CCN)C(=O)N[C@@H](CCN)C(=O)N[C@@H](CCN)C(=O)N[C@@H](CC(C)C)C(=O)N[C@H](Cc1ccccc1)C(=O)N[C@@H](CCN)C(=O)N[C@@H](CCN)C(=O)N[C@@H](CC(C)C)C(N)=O", "note": "(stereo partly drawn) ({Hexanoyl(4ξ-Me)}-[dDab][Dab][Dab]L[dF][Dab][Dab]L-NH2)", "values": [{"measurement": "Activity", "setting": "[1]", "value": "Active"}, {"measurement": "Activity", "setting": "[2]", "value": "Active"}, {"measurement": "Activity", "setting": "[3]", "value": ">3", "unit": "deltalog10CFU/ml"}, {"measurement": "Activity", "setting": "[4]", "value": "Active"}, {"measurement": "Activity", "setting": "[5]", "value": ">2", "unit": "deltalog10CFU/ml"}, {"measurement": "MIC", "setting": "[6]", "value": 1, "unit": "µM"}, {"measurement": "Activity", "setting": "[7]", "value": "Active"}, {"measurement": "Activity", "setting": "[8]", "value": "Active"}, {"measurement": "MIC", "setting": "[9]", "value": 2.5, "unit": "µM"}, {"measurement": "MIC", "setting": "[10]", "value": 5, "unit": "µM"}, {"measurement": "Activity", "setting": "[11]", "value": "Active"}, {"measurement": "Activity", "setting": "[12]", "value": "inactive"}, {"measurement": "Activity", "setting": "[13]", "value": "Active"}, {"measurement": "Activity", "setting": "[14]", "value": "Dose-dependent effect"}]}
